High-throughput results deposited in PubChem by several laboratories.
T cruzi repl: inhibitors of intracellular T. cruzi growth, primary screen, luminescence, NIH3T3 host cells; AID 1885, 2009; T. cruzi beta-gal in NIH3T3, 90 h; 300,000 tested, 1.4% active; inhibition, % (test concentration not listed);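 active = mean inhibition across valid replicates above about 55%, limit read from the data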;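 note: signal also drops with host cell toxicity which is not excluded here; 0% = plate median of DMSO wells and 100% = zero luminescence signal; higher percent means less beta-gal luminescence so fewer parasites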
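Material: NIH/3T3 host cells with β-galactosidase reporter T. cruzi; Input: 5,000 host fibroblasts per well; Medium: DMEM, 2% fetal bovine serum; Compound: 50 nL DMSO compound solution per well; Schedule: 3 h host attachment, then at least 90 h co-culture; Detection: luminescent β-galactosidase signal after 60 min lysis.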
L major viab: Leishmania major promastigote growth inhibition, primary screen. AID 1063, 2008. Leishmania major promastigotes, resazurin fluorescence viability. inhibition, % at 10 µM. 200,000 tested, 9% active; in the data active = inhibition above about 50%;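 note: promastigotes grown with compound for 44 hours at 28 °C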
CHOP inh: inhibitors of CHOP promoter induction, primary screen, cell-based, unfolded protein response, luciferase reporter | AID 2732, 2010 | inhibition, % at 10 µM | CHO-K1 CHOP-promoter luciferase, tunicamycin-induced, 15-18 h | 220,000 tested, 3.8% active;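 active = compounds that reduced the stress-induced luciferase reporter signal by more than about 70% of percent inhibition, limit read from the data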;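 note: 0% = tunicamycin plus vehicle and 100% = wells without tunicamycin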
XBP1 UPR activ: activators of adaptive XBP1 UPR arm, primary screen, cell-based, CHO-XBP1 luciferase reporter, luminescence, uHTS. IRE1-XBP1 UPR activation; percent of tunicamycin response, DMSO as zero. activation, % at 20 µM. 330,000 tested, 0.33% active. AID 463104, 2010;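 active = versus positive control, 20 µM dose yields 30% or more activation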;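 note: 100% = tunicamycin at 10 µg/mL and 0% = DMSO only wells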
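Material: CHO-XBP1 cells stably carrying IRE1-XBP1-driven luciferase reporter / Amount: 1000 cells per well / Compound: 20 µM, 1% DMSO / Times: 6 h treatment, 37 °C / Detection: luciferase luminescence / Measure: % activation of reporter signal versus tunicamycin and DMSO controls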
Dynein cargo inh: inhibitors of GR-EGFP nuclear translocation, primary screen, dynein cargo transport inhibitor project, imaging, high-content, 3617.4 mouse cells. test concentration mostly 20 µM; stimulated with dexamethasone, 1 µM; hits give low values. z-score, hits read low. 220,000 tested, 0.47% active. AID 1381, 2008;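 active = plate z-score of nuclear minus cytoplasmic receptor signal below a set negative limit, without overly bright fluorescence or cell loss, cut at about -3.5 in these data, passing the limit was not always enough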;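 note: z-score of nuclear minus cytoplasmic ring GR-EGFP intensity difference per well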
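Medium: Induction medium lacking tetracycline, stripped serum | Probe or stimulus: 1.0 µM final dexamethasone stimulus | Schedule: 48 h induction, then 1 h compound, then 30 min agonist, 37 °C | Signal: Automated 10x imaging of fixed Hoechst-stained cells | Evaluation: Per-cell GR-EGFP intensity, nucleus versus surrounding cytoplasmic ring, well-averaged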
UPR CHOP act: activators of apoptotic CHOP UPR arm, primary screen, cell-based, CHO-CHOP luciferase reporter, luminescence, uHTS; UPR activation; percent of tunicamycin response over DMSO baseline; activation, % at 10 µM; 330,000 tested, 0.34% active;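 active = at 10 µM dose, activation of 40% or more, normalized to positive control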;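 note: 100% = tunicamycin at 10 µg/mL and 0% = DMSO alone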
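Dosing – one dose, 10 µM in 0.5% DMSO · System – CHO-CHOP cells, stable luciferase reporter of PERK-eIF2a-CHOP signalling · Input – 500 cells/well · Control set – tunicamycin 10 µg/mL final as positive, DMSO-only wells as negative · Timing – 6 h compound treatment, 37 °C · Measure – % activation vs tunicamycin · Technique – luminescence read with Steady-Glo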
Starred values were filed as active, the others as inactive; i = inactive; x = no result given. This excerpt belongs to a sample that is enriched for hits.

SMILES	T cruzi repl	L major viab	CHOP inh	XBP1 UPR activ	Dynein cargo inh	UPR CHOP act
CN(C)c1ccc(C(=O)N/N=C/c2cc(Br)cc(Br)c2O)cc1	48	x	91*	-2	-0.67	-2
COc1ccccc1NC(=O)CCSc1nc(C)cs1	9	x	x	-1	x	0
CCCCN(C)C(=O)C1CCCN(S(=O)(=O)c2ccc3c(c2)CC(C)N3C(=O)C2CC2)C1 (stereo not drawn)	2	x	x	-3	x	1
CCc1cccc(C)c1NC(=O)C1CN(S(=O)(=O)c2ccccc2)CCN1S(=O)(=O)c1ccccc1 (stereo not drawn)	10	7	52	-3	-0.55	3
CCN1CCN(c2ccc(S(=O)(=O)N3CCCCC3)cc2NC(=O)c2cc3ccccc3o2)CC1	76*	x	x	0	x	1
CCOC(=O)c1c(NC(=O)c2ccc(N3C(=O)[C@@H]4[C@H](C3=O)[C@H]3C=C[C@@H]4C3)cc2)sc2c1CCCC2	33	3	26	-4	-0.31	0
COc1ccc(/C=C2\Sc3ccc(C(=O)N4CCCC4)cc3N(C)C2=O)cc1OC	6	x	x	-1	x	0
OCc1ccc2c(c1)c(-c1ccc3c(c1)OCCO3)c(-c1ccccc1)n2-c1ccccc1	x	x	x	0	x	2
CCOC(=O)Cn1c(CN2CCN(C(c3ccccc3)c3ccccc3)CC2)nc2c1c(=O)n(C)c(=O)n2C	12	53*	30	-1	-0.22	2
Clc1ccccc1Cn1nnc2ccccc21	-10	x	x	-1	x	1
CN1CCN(c2ccccc2NC(=O)c2ccc(-c3ccc(Cl)cc3Cl)o2)CC1	55*	99*	36	2	0.075	2
CC[C@]12c3[nH]c4ccc(OC)cc4c3CCN1C(=O)C(CC(=O)NCCCN(C)C)C[C@@H]2C(=O)N1CCN(C(=O)c2ccco2)CC1 (stereo partly drawn)	x	x	x	3	x	0
CCOC(=O)c1sc(Nc2ccccc2Cl)nc1C	2	x	14	9	0.78	6
CCCCOC(=O)/C(=C\c1ccc([N+](=O)[O-])o1)NC(=O)c1ccccc1	39	83*	40	-4	-0.47	-1
CCCn1c(SCC(=O)NCc2ccc(OC)cc2)n[nH]c1=O	-11	-8	-12	0	0.008	-1
COc1cc(CNCc2ccncc2)cc(Br)c1OCc1ccccc1F	55*	98*	36	-4	0.49	-1
Cc1cc(C(=O)Nc2nncs2)oc1C	-9	x	x	-1	x	1
Cc1ccc(C(=O)O[C@H](C(=O)O)[C@H](OC(=O)c2ccc(C)cc2)C(=O)O)cc1 (tested in a mixture with another compound)	x	x	5	x	x	x
CCCCCn1c(=O)[nH]c2cc(C(=O)Nc3ccc(OC)cc3)ccc2c1=O	-12	x	x	-2	x	0
Cc1cc(NC2CCCCC2)nc(-c2ccccc2O)n1	9	2	87*	4	-1.2	1
CCC(=O)Nc1ccc(N2CCN(S(C)(=O)=O)CC2)cc1	-18	67*	4	-1	2.7	0
CCC(C)NCCOCCOc1ccc(Cl)c2ccccc12 (stereo not drawn)	55*	100*	23	6	4.5	0
N#Cc1c(N2CCCCC2)nc(N2CCCCC2)c2c1CCN(Cc1ccccc1)C2	56*	100*	27	-3	-0.62	0
C=C(C(=O)c1ccccc1)C(CC(=O)c1ccccc1)c1ccccc1 (stereo not drawn)	24	82*	-31	-1	-2.7	33
Cc1cc(C)c(C(=O)/C=C/c2ccc3c(c2)OCO3)c(=O)[nH]1	-3	15	-6	-2	-1.1	2
SMILES	T cruzi repl	L major viab	CHOP inh	XBP1 UPR activ	Dynein cargo inh	UPR CHOP act
COc1cccc(CN2CC(C(=O)N(C)Cc3ccnc4ccccc34)CCC2=O)c1 (stereo not drawn)	-12	x	x	-4	x	1
Cc1cc(C)cc(N=c2c([N+](=O)[O-])nn(-c3ccc4c(c3)OCCO4)n2O)c1	58*	85*	41	7	-1.2	13
Cc1sc2ncnc(Sc3nnnn3-c3ccccc3)c2c1C	-1	89*	-12	-6	-0.68	7
CCOC(=O)c1cnc2c(N=Nc3ccccc3)c(N)nn2c1N	18	68*	20	0	0.66	1
CC1CCCCN1C(=O)C(Cc1ccccc1)N1C(=O)C2CCCCC2C1=O (stereo not drawn)	-22	62*	12	-2	0.69	2
O=C(Nc1nc2n(n1)C(c1ccc(Cl)cc1)CC(c1ccc(Cl)cc1)N2)c1ccco1 (stereo not drawn)	-15	76*	81*	-4	1.9	1
Cc1ccc(N=Nc2ccc(O)c3ncccc23)cc1C	66*	100*	92*	3	-0.78	37
Cc1ccc(NC(=O)C2CCCN2C(=O)OCc2ccccc2)cc1F (stereo not drawn)	-5	x	x	4	x	2
Cc1cc(O)cc(O)c1C=NCc1ccco1	-19	6	-1	-1	0.43	2
Cc1ccc2nc(N3CC(=O)Nc4ccccc43)nc(-c3ccccc3)c2c1	x	7	89*	x	1.5	x
Cc1[nH]n(-c2ccccc2)c(=O)c1C(C[N+](=O)[O-])c1ccc(F)cc1 (stereo not drawn)	2	60*	51	0	-1.2	-1
COc1ccc(C(=O)c2ccc(Cl)cc2)cc1	-9	-5	-23	4	2.4	8
COc1ccccc1N1CCN(S(=O)(=O)c2c(C(=O)N3CCOCC3)c(C)n(C)c2C)CC1	-13	x	x	-2	x	-1
CCOC(=O)c1[nH]c(COC(=O)c2ccccc2NC(=O)c2ccco2)c(C(=O)OCC)c1C	22	8	81*	-1	-1.1	9
COc1ccc(-n2c(C)cc(C(=O)COC(=O)c3cc(NC(=O)c4cccs4)c(OC)c(OC)c3)c2C)cc1	20	3	27	-1	-0.17	2
COc1cc(/C=C(\C#N)C(=O)NCC2CCCO2)ccc1OC(C)C (stereo not drawn)	-2	79*	-15	-2	0.23	7
CC(C)[C@H]1COCCS(=O)(=O)N1Cc1cccc(Cl)c1	1	x	x	-1	x	1
Cc1ccnc(SCC(=O)NC2CC2)n1	-2	x	x	-2	x	1
